Test results from ChEMBL document CHEMBL4480406, “Discovery of an SSTR2-Targeting Maytansinoid Conjugate (PEN-221) with Potent Activity in Vitro and in Vivo” (J Med Chem, 2019).
pEC50, pIC50, pKd, pKi: −log10 of the molar value. Activity calls are given as the source filed them. The calls are words filed in the database; no cut-off is given here.

Columns and labels:
[1] = Antitumor activity against human HCC33 cells xenografted in CrTac:NCr-Foxn1nu mouse assessed as tumor regression at 1 mg/kg, iv measured up to 16 days; type: functional
Procedure, shortened: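 Female athymic nude mice received subcutaneous right-flank implants in media:Matrigel (1:1): 2.5 × 10^6 HCC-33 cells (RPMI 1640/10% FBS) or 1 x 10^7 IMR-32 cells (EMEM/10% FBS). At 150-250 mm3, mice were randomized into groups of 10. Dosing was tail-vein i.v. on indicated days in 0.1% Solutol HS 15/5% mannitol/WFI. Caliper volume was (w2 × l)/2, reported as group mean ± SEM.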

[2] = Half life of the compound in phosphate buffer at 1 mM in presence of GSH by LC-MS/MS analysis; type: physicochemical; details: phosphate buffer with GSH
Procedure, shortened: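 Conjugate, added from a 1 mM methanol stock, was incubated in 5 mM GSH at 37 °C. Aliquots taken from 30 min to 6 h were quenched into N-ethyl maleimide in 1% ethanol, and remaining parent conjugate was measured by LC-MS/MS.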

[3] = Toxicity in CrTac:NCr-Foxn1nu mouse xenografted with human NCI-H69 cells assessed as body weight loss at 2 mg/kg, iv measured up to 40 days; type: organism-based; details: in vivo, 960 h
[4] = Half life in Beagle dog at 0.1 mg/kg, iv; type: ADME, organism-based, Canis lupus familiaris; details: in vivo
[5] = target: T1, Somatostatin receptor type 5 (Homo sapiens, UniProt P35346); test: Antagonist activity at SSTR5 (unknown origin) assessed as effect on agonist-induced calcium flux incubated for 180 secs by FLIPR assay; type: functional
T1 sequence (P35346 whole entry): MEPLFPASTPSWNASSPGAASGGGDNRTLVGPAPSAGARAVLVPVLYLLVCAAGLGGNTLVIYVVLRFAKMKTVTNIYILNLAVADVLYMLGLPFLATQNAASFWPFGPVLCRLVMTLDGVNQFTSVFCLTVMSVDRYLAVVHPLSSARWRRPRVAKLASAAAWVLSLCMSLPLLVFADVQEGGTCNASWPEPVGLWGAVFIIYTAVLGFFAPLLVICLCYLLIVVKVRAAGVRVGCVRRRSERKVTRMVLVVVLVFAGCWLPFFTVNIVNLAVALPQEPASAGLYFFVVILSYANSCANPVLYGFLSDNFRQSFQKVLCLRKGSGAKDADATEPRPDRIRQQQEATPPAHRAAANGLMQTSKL

[6] = target: Somatostatin receptor type 3 (Homo sapiens, UniProt P32745); test: Displacement of [125I]somatostatin from human SSTR3 expressed in CHO-K1 cell membranes after 120 mins
Sequence of Somatostatin receptor type 3 (P32745 whole entry): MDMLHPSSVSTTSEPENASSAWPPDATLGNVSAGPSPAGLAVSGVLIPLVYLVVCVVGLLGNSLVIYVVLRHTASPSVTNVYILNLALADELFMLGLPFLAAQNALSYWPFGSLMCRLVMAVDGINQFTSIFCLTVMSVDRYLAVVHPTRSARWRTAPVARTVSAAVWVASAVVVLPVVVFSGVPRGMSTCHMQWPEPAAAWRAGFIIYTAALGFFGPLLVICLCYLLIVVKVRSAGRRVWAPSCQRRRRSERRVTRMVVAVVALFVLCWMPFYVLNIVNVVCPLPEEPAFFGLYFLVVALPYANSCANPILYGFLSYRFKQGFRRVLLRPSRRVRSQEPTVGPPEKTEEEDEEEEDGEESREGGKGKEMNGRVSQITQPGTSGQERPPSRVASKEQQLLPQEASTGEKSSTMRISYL

[7] = Cmax in Beagle dog at 0.1 mg/kg, iv; type: ADME, organism-based, Canis lupus familiaris; set-up: dose 0.1 mg/kg, route intravenous; details: in vivo
[8] = test system: NCI-H524; test: Cytotoxicity in human NCI-H524 cells pre-incubated for 2 hrs in presence of 100 uM octreotide followed by compound wash out and subsequently incubated for 70 hrs by Cell Titer Glo assay; type: functional, cell-based
Procedure, shortened: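 Octreotide receptor-blockade variant: NCI-H524 cells (5,000/well) were pretreated with octreotide acetate for 30 min, then given compound for 2 h in a ten-point three-fold series.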

[9] = target: T2, Somatostatin receptor type 2 (Homo sapiens, UniProt P30874); test: Binding affinity to human SSTR2 expressed in CHO-K1 cells assessed as induction of SSTR2 internalization after 4 hrs by chemiluminescent assay; type: cell-based
T2 sequence (P30874 whole entry): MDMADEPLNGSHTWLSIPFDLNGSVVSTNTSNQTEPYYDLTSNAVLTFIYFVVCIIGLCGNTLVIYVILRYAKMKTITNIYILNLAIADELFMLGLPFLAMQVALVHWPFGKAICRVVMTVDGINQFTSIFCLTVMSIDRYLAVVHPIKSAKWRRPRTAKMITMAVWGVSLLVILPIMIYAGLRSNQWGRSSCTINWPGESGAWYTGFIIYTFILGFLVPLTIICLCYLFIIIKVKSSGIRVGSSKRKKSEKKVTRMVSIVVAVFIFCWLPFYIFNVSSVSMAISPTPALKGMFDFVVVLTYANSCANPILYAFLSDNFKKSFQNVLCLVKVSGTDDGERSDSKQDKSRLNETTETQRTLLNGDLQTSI

[10] = target: T2, Somatostatin receptor type 2; test: Antagonist activity at SSTR2 (unknown origin) assessed as effect on agonist-induced calcium flux incubated for 180 secs by FLIPR assay; type: functional
[11] = test system: NCI-H69; test: Antitumor activity against human NCI-H69 cells xenografted in CrTac:NCr-Foxn1nu mouse assessed as tumor regression at 1.3 mg/kg, iv measured up to 40 days; type: functional, organism-based
Procedure, shortened: (§1)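 Female athymic nude mice were implanted subcutaneously in the right flank with 2.5 × 10^6 NCI-H69 cells in medium/Matrigel 1:1. At 150-250 mm3, animals were randomized into groups of 10. Dosing was by tail-vein injection in 10% propylene glycol in 5 mM citrate pH 4 on the indicated days. Caliper volumes were calculated as (w2 × l)/2 and reported as mean ± SEM.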

[12] = Apparent permeability from apical to basolateral side in human Caco2 cells; type: ADME, cell-based; details: Caco-2
[13] = target: T1, Somatostatin receptor type 5; test: Agonist activity at SSTR5 (unknown origin) assessed as effect on calcium flux incubated for 180 secs by FLIPR assay; type: functional
[14] = Clearance in Beagle dog at 0.1 mg/kg, iv; type: ADME, organism-based, Canis lupus familiaris; details: in vivo
[15] = test system: IMR-32; test: Antitumor activity against human IMR32 cells xenografted in CrTac:NCr-Foxn1nu mouse assessed as tumor regression at […], iv measured up to 20 days; type: functional
[16] = target: T2, Somatostatin receptor type 2; test: Agonist activity at SSTR2 (unknown origin) assessed as effect on calcium flux incubated for 180 secs by FLIPR assay; type: functional
[17] = test system: NCI-H69; test: Antitumor activity against human NCI-H69 cells xenografted in CrTac:NCr-Foxn1nu mouse assessed as tumor regression at 2 mg/kg, iv measured up to 40 days; type: functional
Procedure, shortened: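 Female athymic nude mice were implanted subcutaneously in the right flank with 2.5 × 10^6 NCI-H69 cells (RPMI 1640/10% FBS culture) in media:Matrigel (1:1). At 150-250 mm3, mice were randomized into groups of 10. Compound in 10% propylene glycol in 5 mM citrate buffer (pH=4) was given by tail-vein i.v. injection on indicated days. Tumor volume was measured by calipers as (w2 × l)/2, reported as mean ± SEM.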

[18] = Drug uptake in tumor of CrTac:NCr-Foxn1nu mouse xenografted with human NCI-H69 cells assessed as DM1 level at 1 mg/kg, iv measured after 24 hrs by LC-MS/MS analysis relative to DM1 alone; type: ADME, organism-based, Neoplasm; details: in vivo
Procedure, shortened: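 NCI-H69 subcutaneous tumors of 250-600 mm3 in nude mice, groups of 3, dosed i.v. Free DM1 was given in 10% propylene glycol/WFI, conjugates in 10% propylene glycol/5 mM citrate pH 4. Tumors were excised at 24 h and homogenized 1:4 (w/v) in 0.1 M ammonium bicarbonate pH 8.0. Homogenate was reduced with TCEP in acetonitrile (15 min, 37 °C), capped with 0.2 M NEM (15 min, 37 °C), and DM1-NEM quantified by LC-MS/MS against standards in blank tumor homogenate. Values were normalized to DM1 dose.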

[19] = target: Somatostatin receptor type 4 (Homo sapiens, UniProt P31391); test: Displacement of [125I]somatostatin from human SSTR4 expressed in CHO-K1 cell membranes after 120 mins
Sequence of Somatostatin receptor type 4 (P31391 whole entry): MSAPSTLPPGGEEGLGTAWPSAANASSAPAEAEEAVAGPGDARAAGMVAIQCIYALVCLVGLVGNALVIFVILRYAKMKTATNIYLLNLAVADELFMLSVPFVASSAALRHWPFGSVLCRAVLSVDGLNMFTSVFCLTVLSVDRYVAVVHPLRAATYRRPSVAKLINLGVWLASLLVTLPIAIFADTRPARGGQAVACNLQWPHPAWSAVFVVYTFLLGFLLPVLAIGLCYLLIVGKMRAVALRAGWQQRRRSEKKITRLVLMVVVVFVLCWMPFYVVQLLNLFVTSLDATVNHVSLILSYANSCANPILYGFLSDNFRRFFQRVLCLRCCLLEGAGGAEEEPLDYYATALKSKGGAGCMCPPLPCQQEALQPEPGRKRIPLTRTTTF

[20] = target: T1, Somatostatin receptor type 5; test: Displacement of [125I]somatostatin from human SSTR5 expressed in CHO-K1 cell membranes after 120 mins
[21] = AUC (0 to 6 hrs) in Beagle dog at 0.1 mg/kg, iv; type: ADME, organism-based, Canis lupus familiaris; set-up: dose 0.1 mg/kg, time < 6 hr, route intravenous; details: in vivo
[22] = test system: NCI-H524; test: Cytotoxicity in human NCI-H524 cells pre-incubated for 2 hrs followed by compound wash out and subsequently incubated for 70 hrs by Cell Titer Glo assay; type: functional, cell-based
Procedure, shortened: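 Cells were then spun, washed with fresh medium, resuspended and grown a further 70 h. Proliferation was read by CellTiter-Glo luminescence, and % inhibition calculated relative to vehicle. IC50 came from a four-parameter nonlinear fit.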

[23] = target: T2, Somatostatin receptor type 2; test: Displacement of [125I]somatostatin from human SSTR2 expressed in CHO-K1 cell membranes after 240 mins
Procedure, shortened: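 Membranes from CHO-K1 cells stably expressing human SSTR2, prepared in modified HEPES pH 7.4. Nonspecific binding was defined with 1 µM somatostatin. Bound ligand was measured by filtration, 3 washes and counting. Six test concentrations were run, top 10 nM, in five-fold dilutions.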

[24] = target: Somatostatin receptor type 1 (Homo sapiens, UniProt P30872); test: Displacement of [125I]somatostatin from human SSTR1 expressed in CHO-K1 cell membranes after 120 mins
Sequence of Somatostatin receptor type 1 (P30872 whole entry): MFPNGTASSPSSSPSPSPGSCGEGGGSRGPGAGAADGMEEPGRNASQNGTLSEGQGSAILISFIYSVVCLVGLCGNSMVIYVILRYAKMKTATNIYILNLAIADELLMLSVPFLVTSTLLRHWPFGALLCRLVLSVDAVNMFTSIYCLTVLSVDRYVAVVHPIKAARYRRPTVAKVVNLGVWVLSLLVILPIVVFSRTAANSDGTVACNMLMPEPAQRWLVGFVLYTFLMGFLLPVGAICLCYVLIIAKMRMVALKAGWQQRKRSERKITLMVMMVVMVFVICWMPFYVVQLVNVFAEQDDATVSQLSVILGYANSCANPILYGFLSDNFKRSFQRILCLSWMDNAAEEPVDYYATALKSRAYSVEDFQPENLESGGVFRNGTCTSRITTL

[25] = test system: NCI-H69; test: Antitumor activity against human NCI-H69 cells xenografted in CrTac:NCr-Foxn1nu mouse assessed as tumor regression at 0.7 mg/kg, iv measured up to 20 days; type: functional, organism-based; procedure, shortened: as §1

## COc1cc2cc(c1Cl)N(C)C(=O)C[C@H](OC(=O)[C@H](C)N(C)C(=O)CCSSC[C@H](NC(=O)[C@@H]1CSSC[C@H](NC(=O)[C@H](N)Cc3ccccc3)C(=O)N[C@@H](Cc3ccc(O)cc3)C(=O)N[C@H](Cc3c[nH]c4ccccc34)C(=O)N[C@@H](CCCCN)C(=O)N[C@@H]([C@@H](C)O)C(=O)N1)C(N)=O)[C@@]1(C)O[C@H]1[C@H](C)[C@@H]1C[C@@](O)(NC(=O)O1)[C@H](OC)/C=C/C=C(\C)C2
[1]
  Activity: 100%
[2]
  half-life at 1000 µM: 0.167 h
[3]
  Activity: Non-Toxic
[4]
  half-life: 2.33 h
[5]
  Activity: Active
[6]
  pKd: 7.70
[7]
  Cmax: 708 nM
[8]
  pIC50: 6.04
[9]
  pEC50: 9.00
[10]
  Activity: Active
[11]
  Activity: Active
[12]
  Papp A→B: 0.018 ×10⁻⁶ cm/s
[13]
  Activity: Active
[14]
  clearance: 1.66 mL/min/kg
[15]
  Activity: 100%
[16]
  Activity: Active
[17]
  Activity: 100%
[18]
  Drug uptake: Active
[19]
  pKd: 5.26
[20]
  pKd: 8.02
[21]
  AUC(0-t) at 6 h: 0.47 µM·h
[22]
  pIC50: 8.00
[23]
  pKi: 10.66
[24]
  pKd: 6.51

## COc1cc2cc(c1Cl)N(C)C(=O)C[C@H](OC(=O)[C@H](C)N(C)C(=O)CCSSC[C@H](NC(=O)[C@@H]1CSSC[C@H](NC(=O)[C@H](N)Cc3ccccc3)C(=O)N[C@@H](Cc3ccc(O)cc3)C(=O)N[C@H](Cc3c[nH]c4ccccc34)C(=O)N[C@@H](CCCCNC(=O)NCCCCCCN)C(=O)N[C@@H]([C@@H](C)O)C(=O)N1)C(N)=O)[C@@]1(C)O[C@H]1[C@H](C)[C@@H]1C[C@@](O)(NC(=O)O1)[C@H](OC)/C=C/C=C(\C)C2
[8]
  pIC50: 6.19
[25]
  Activity: inactive
[22]
  pIC50: 6.24
[23]
  pKi: 5.47

## COc1cc2cc(c1Cl)N(C)C(=O)C[C@H](OC(=O)[C@H](C)N(C)C(=O)CCSSC(C)(C)[C@H](NC(=O)[C@@H]1CSSC[C@H](NC(=O)[C@H](N)Cc3ccccc3)C(=O)N[C@@H](Cc3ccc(O)cc3)C(=O)N[C@H](Cc3c[nH]c4ccccc34)C(=O)N[C@@H](CCCCN)C(=O)N[C@@H]([C@@H](C)O)C(=O)N1)C(N)=O)[C@@]1(C)O[C@H]1[C@H](C)[C@@H]1C[C@@](O)(NC(=O)O1)[C@H](OC)/C=C/C=C(\C)C2
[2]
  half-life at 1000 µM: 0.947 h
[3]
  Activity: Non-Toxic
[4]
  half-life: 1.38 h
[7]
  Cmax: 867 nM
[8]
  pIC50: 5.98
[14]
  clearance: 1.09 mL/min/kg
[17]
  Activity: 100%
[21]
  AUC(0-t) at 6 h: 0.769 µM·h
[22]
  pIC50: 8.10
[23]
  pKi: 10.82
